According to ChEMBL document CHEMBL1123358, “Design and synthesis of sodium (beta R*, gamma S*)-4-[[3-(4-acetyl-3-hydroxy-2-propylphenoxy)propyl] thio]-gamma-hydroxy-beta-methylbenzenebutanoate: a novel, selective, and orally active receptor antagonist of leukotriene D4” (J Med Chem, 1986):

Experiments:
Cavia porcellus [1] = assay: In vivo activity against bronchoconstrictions induced by LTD4 (0.2 ug/kg, iv) in anesthetized guinea pig following id administration of compound; assay type: functional
Procedure, shortened: (§1)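 Anesthetized, artificially ventilated guinea pigs received a single intraduodenal dose, then iv LTD₄ (0.2 μg/kg) bronchoconstriction challenge. Effective dose is the minimum dose giving more than 50% inhibition of bronchoconstriction within 50 min after dosing, with the number of experiments in parentheses.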

Cavia porcellus [2] = species: Cavia porcellus; assay: In vitro inhibition of responses induced by LTD4 in Isolated terminal guinea pig ileum segments at 0.1 ug/mL; assay type: functional
Procedure, shortened: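 Terminal ileum segments (2.5 cm) in aerated Krebs-bicarbonate with atropine (10⁻⁶ M) and timolol maleate (0.5 μg/mL), held under 1 g passive force. After equilibration, submaximal control contractions to LTD₄ (0.3 ng/mL) were recorded. Test substance was given for 30 s, then the control LTD₄ concentration was re-added and tension was measured. Percent inhibition is at 0.1 μg/mL, mean ± SEM of three determinations.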

Cavia porcellus [3] = assay: In vivo activity against bronchoconstrictions induced by LTD4 (0.2 ug/kg, iv) in anesthetized guinea pig following iv administration of compound; assay type: functional
Procedure, shortened: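 Artificially ventilated, anesthetized guinea pigs were challenged with LTD₄ 0.2 μg/kg iv. Drug was given iv in cumulative doses, 5 min before each successive LTD₄ challenge. ED₅₀ is from one to two determinations, or mean ± SEM where repeated, with n in parentheses.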

[4] = biological target: T1, Cysteinyl leukotriene receptor 1 (Cavia porcellus, UniProt Q2NNR5); assay: Compound was tested for inhibition of radioligand [3H]LTC4 binding to Cysteinyl leukotriene D4 receptor in guinea pig lung membranes; assay type: cell membranes, Membrane
T1 sequence (Q2NNR5 whole entry): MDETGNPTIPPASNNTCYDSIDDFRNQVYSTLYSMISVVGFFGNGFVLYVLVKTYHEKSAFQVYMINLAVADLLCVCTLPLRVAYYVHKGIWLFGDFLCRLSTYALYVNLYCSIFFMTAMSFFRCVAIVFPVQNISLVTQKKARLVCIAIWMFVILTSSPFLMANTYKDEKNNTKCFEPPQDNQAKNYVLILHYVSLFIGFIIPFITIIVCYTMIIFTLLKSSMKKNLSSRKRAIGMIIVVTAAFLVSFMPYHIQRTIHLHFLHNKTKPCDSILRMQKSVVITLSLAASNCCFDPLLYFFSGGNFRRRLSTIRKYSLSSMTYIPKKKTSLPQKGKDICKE

[5] = biological target: T1, Cysteinyl leukotriene receptor 1; assay: Compound was tested for inhibition of radioligand [3H]LTD4 binding to Cysteinyl leukotriene D4 receptor in guinea pig lung membranes; assay type: cell membranes, Membrane
Cavia porcellus [6] = assay: In vivo activity against bronchoconstrictions induced by LTD4 (0.2 ug/kg, iv) in anesthetized guinea pig administered intraduodenally at 5 mg/kg concentration of compound; assay type: functional; conditions: route intraduodenal; procedure, shortened: as §1

With `CCCc1c(OCCCOc2ccc(C(=O)CCC(=O)O)cc2C)ccc(C(C)=O)c1O` the ED (Cavia porcellus [1]) was >10 mg/kg and the inhibition at 0.1 µg/mL (Cavia porcellus [2]) was 53%.

For `CCCc1c(OCCCSc2ccc(C(O)C(C)CC(=O)[O-])cc2)ccc(C(C)=O)c1O.[Na+]` (centres undefined), the ED (Cavia porcellus [1]) was >10 mg/kg, the ED50 (Cavia porcellus [3]) was 1.5 mg/kg and the inhibition at 0.1 µg/mL (Cavia porcellus [2]) was 62%.

`CCCc1c(OCCCSc2ccc(C(=O)CCC(=O)O)cc2F)ccc(C(C)=O)c1O` was tested, and the ED (Cavia porcellus [1]) was 10 mg/kg, the ED50 (Cavia porcellus [3]) was 1.1 mg/kg and the inhibition at 0.1 µg/mL (Cavia porcellus [2]) was 82%.

`CCCc1c(OCCCSc2ccc(C(O)C(C)(C)CC(=O)[O-])cc2)ccc(C(C)=O)c1O.[Na+]` (centres undefined) was tested, and the ED (Cavia porcellus [1]) was 5 mg/kg, the ED50 (Cavia porcellus [3]) was 0.5 mg/kg and the inhibition at 0.1 µg/mL (Cavia porcellus [2]) was 45%.

Work on `CCCc1cc(C(=O)CCC(=O)O)ccc1SCCCOc1ccc(C(C)=O)c(O)c1CCC` yielded an ED (Cavia porcellus [1]) of 10 mg/kg, an ED50 (Cavia porcellus [3]) of 0.2 mg/kg and an inhibition at 0.1 µg/mL (Cavia porcellus [2]) of 37%.

`CCCc1c(OCCCSc2ccc(CC(=O)O)cc2)ccc(C(C)=O)c1O` gave an ED (Cavia porcellus [1]) of 10 mg/kg, an ED50 (Cavia porcellus [3]) of 1.3 mg/kg and an inhibition at 0.1 µg/mL (Cavia porcellus [2]) of 65%.

With `CCCc1c(OCC(O)COc2ccc3c(=O)cc(C(=O)O)oc3c2CCC)ccc(C(C)=O)c1O` (centres undefined) [FPL-55712] the ED (Cavia porcellus [1]) was >10 mg/kg, the ED50 (Cavia porcellus [3]) was 0.1 mg/kg and the inhibition at 0.1 µg/mL (Cavia porcellus [2]) was 83%.

`CCCc1c(OCC(O)CSc2ccc(C(=O)CCC(=O)O)cc2F)ccc(C(C)=O)c1O` (centres undefined) was tested, and the ED (Cavia porcellus [1]) was >10 mg/kg, the ED50 (Cavia porcellus [3]) was 0.9 mg/kg and the inhibition at 0.1 µg/mL (Cavia porcellus [2]) was 32%.

`CCCc1c(OCCCSc2ccc(C(O)CCC(=O)O)cc2)ccc(C(C)=O)c1O` (centres undefined) showed an ED (Cavia porcellus [1]) of 10 mg/kg, an ED50 (Cavia porcellus [3]) of 0.5 mg/kg and an inhibition at 0.1 µg/mL (Cavia porcellus [2]) of 65%.

`CCCc1c(OCCCOc2ccc(C(=O)CCC(=O)O)cc2)ccc(C(C)=O)c1O` showed an ED (Cavia porcellus [1]) of 5 mg/kg, an ED50 (Cavia porcellus [3]) of 1.1 mg/kg and an inhibition at 0.1 µg/mL (Cavia porcellus [2]) of 49%.

With `CCCc1c(OCCCSc2ccc(C(=O)CCc3nnn[nH]3)cc2)ccc(C(C)=O)c1O` the ED (Cavia porcellus [1]) was >10 mg/kg, the ED50 (Cavia porcellus [3]) was 0.6 mg/kg and the inhibition at 0.1 µg/mL (Cavia porcellus [2]) was 63%.

`CCCc1c(OCCCSc2ccc(C(O)[C@@H](C)CC(=O)[O-])cc2)ccc(C(C)=O)c1O.[Na+]` (some centres undefined) gave a Ki [4] of 8.6 µM, a Ki [5] of 0.4 µM and an ED (Cavia porcellus [1]) of 5 mg/kg. For the same compound, the ED50 (Cavia porcellus [3]) was 0.26 mg/kg, the inhibition at 0.1 µg/mL (Cavia porcellus [2]) was 73% and the inhibition in vivo at 5 mg/kg (Cavia porcellus [6]) was > 50%.

`CCCc1c(OCCCSc2ccc(C(=O)CCC(=O)O)cc2)ccc(C(C)=O)c1O` showed an ED (Cavia porcellus [1]) of 10 mg/kg, an ED50 (Cavia porcellus [3]) of 1.1 mg/kg and an inhibition at 0.1 µg/mL (Cavia porcellus [2]) of 63%.

Work on `CCCc1c(OCCCOc2ccc(C(=O)CCC(=O)O)cc2F)ccc(C(C)=O)c1O` yielded an ED (Cavia porcellus [1]) of 10 mg/kg, an ED50 (Cavia porcellus [3]) of 1 mg/kg and an inhibition at 0.1 µg/mL (Cavia porcellus [2]) of 81%.
